The list is not random: actives were taken first. Their share in the collection is about 3.6%.
GRIN3A LBD mod: modulates the human NR3A ligand-binding domain | NR3A LBD differential scanning fluorimetry, Tm shift; 0% = protein alone, 100% = glycine-bound protein | Tm shift relative to glycine control, % at 25 µM | 340,000 tested, 2.5% active | AID 1259313;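 active = melting temperature shift of at least 10% of the positive control shift, at one fixed dose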
FGF22 binding: binders of recombinant human FGF22 by thermal shift; Q9HCT0; SYPRO orange fluorescence; percent of sucrose octasulfate shift, DMSO zero; activity (Tm shift, normalised), % at 9.99 µM; 340,000 tested, 1.5% active; AID 651658;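 active = mean Tm shift, scaled 0 neutral to 100 positive control, at about 1.3% or above, every replicate too, limit read from the data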
Target sequence (Q9HCT0 whole entry, looked up): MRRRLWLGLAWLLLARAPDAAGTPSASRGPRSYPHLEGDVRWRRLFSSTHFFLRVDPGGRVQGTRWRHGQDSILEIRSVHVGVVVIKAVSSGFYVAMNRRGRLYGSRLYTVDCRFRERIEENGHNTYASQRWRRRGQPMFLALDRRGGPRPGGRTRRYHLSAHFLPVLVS
DNA FID counter-1: fluorescent intercalator displacement, NS3 helicase counter-screen; DNA fluorescent intercalator displacement, fluorescence; inhibition, % at 7.9 µM; 290,000 tested, 0.17% active;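 note: higher means more ethidium bromide displaced from hairpin DNA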
ZTA DNA inh: ZTA (EBV) inhibition in EBNA-1 counter-screen. P03206. ZTA-DNA binding, fluorescence polarization. inhibition, % at 11 µM. 320,000 tested, 0.15% active. AID 2234; in the data active = inhibition above about 33%
Target sequence (P03206 whole entry, looked up): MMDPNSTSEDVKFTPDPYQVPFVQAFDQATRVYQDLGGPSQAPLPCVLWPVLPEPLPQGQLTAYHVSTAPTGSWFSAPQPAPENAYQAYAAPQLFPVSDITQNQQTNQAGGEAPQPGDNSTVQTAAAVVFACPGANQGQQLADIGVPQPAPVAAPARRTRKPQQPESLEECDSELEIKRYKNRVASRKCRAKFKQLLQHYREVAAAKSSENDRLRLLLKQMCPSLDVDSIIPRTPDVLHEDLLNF
NS3 helicase inh: blocks Hepatitis C virus NS3 helicase unwinding; 290,000 tested, 0.56% active; AID 1800; NS3 helicase DNA unwinding, Cy5 molecular beacon fluorescence; inhibition, % at 10.9 µM;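 active = inhibition above the mean of all tested compounds plus 3 SD, set per campaign, cut at about 35% in these data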
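Material: hepatitis C virus NS3 helicase domain fragment enzyme; measured by: Cy5 fluorescence, 0 and 60 min reads; control set: DMSO and thioflavine S; incubation: 60 min unwinding reaction at 25 °C after ATP addition; read-out basis: % inhibition from 60/0 min fluorescence ratio, DMSO 0%, thioflavine S 100%; repeats: singlicate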
EBNA-1 inh: blocks EBNA-1 binding to DNA. 300,000 tested, 0.34% active. EBNA-1 DNA binding, fluorescence polarization. inhibition, % at 14.8 µM. AID 1950; in the data active = inhibition above about 28%
NS3 hel confirm: confirmation of Hepatitis C virus NS3 helicase inhibitors. shares compounds with NS3 helicase inh. NS3 helicase DNA unwinding, Cy5 molecular beacon fluorescence. inhibition, % at 10.9 µM. 1,600 tested, 31% active. AID 1943;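 active = inhibition above the mean of all tested compounds plus 3 SD, cutoff set per campaign, cut at about 36% in these data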
DNA FID counter-2: counter-screen for HCV NS3 helicase inhibitors: DNA intercalator displacement. shares compounds with NS3 helicase inh. DNA fluorescent intercalator displacement, fluorescence. inhibition, % at 7.9 µM. 1,600 tested, 4% active. AID 1945;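 note: higher means more displacement of ethidium bromide from the DNA hairpin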
DNA FID DR: displaces fluorescent intercalator from DNA, HCV helicase counter-screen. shares compounds with NS3 helicase inh. fluorescent intercalator displacement from DNA, fluorescence. IC50, µM. 120 tested, under 10 active; call rule not given here
Numbers stand for hits. Cut-off read from the data, not from the text of the source, unless noted: active = inhibition above about 37%; inactive = the rest.

Screening CCC(CC)C1C(C#N)=C(N)Oc2cc(C)oc(=O)c21 (configuration not stated) returned GRIN3A LBD mod inactive, FGF22 binding inactive, DNA FID counter-1 inactive, ZTA DNA inh inactive, NS3 helicase inh inactive and EBNA-1 inh inactive.
`COCCOC(=O)c1[nH]c2c(c1C)C(=O)CC(c1ccco1)C2` (configuration not stated) gave GRIN3A LBD mod inactive, FGF22 binding inactive, DNA FID counter-1 inactive, ZTA DNA inh inactive, NS3 helicase inh 46.9, EBNA-1 inh inactive, NS3 hel confirm inactive and DNA FID counter-2 inactive.
For O=C(O)CN1C(=O)/C(=C\c2cc(Br)ccc2OCc2ccccc2Cl)SC1=S the results were GRIN3A LBD mod inactive, FGF22 binding inactive, DNA FID counter-1 inactive, ZTA DNA inh inactive, NS3 helicase inh 47, EBNA-1 inh inactive, NS3 hel confirm 69 and DNA FID counter-2 48.
`O=[N+]([O-])c1ccc(-c2nnc(CNC3CCCC3)o2)cc1` gave GRIN3A LBD mod inactive, FGF22 binding inactive, DNA FID counter-1 inactive, ZTA DNA inh inactive, NS3 helicase inh inactive and EBNA-1 inh inactive.
`Cc1cc(NC(=O)CC(C)C)c(=O)n(Cc2cccc(F)c2)c1` gave GRIN3A LBD mod inactive, FGF22 binding inactive, DNA FID counter-1 inactive, ZTA DNA inh inactive, NS3 helicase inh 39, EBNA-1 inh inactive, NS3 hel confirm inactive and DNA FID counter-2 inactive.
`C(=N\Nc1nc2ccccc2s1)/c1cccs1` gave GRIN3A LBD mod inactive, DNA FID counter-1 inactive, ZTA DNA inh inactive, NS3 helicase inh inactive and EBNA-1 inh inactive.
Screening COc1ccc([N+](=O)[O-])cc1NCc1cccc([N+](=O)[O-])c1 returned GRIN3A LBD mod inactive, FGF22 binding inactive, DNA FID counter-1 inactive, ZTA DNA inh inactive, NS3 helicase inh 41, EBNA-1 inh inactive, NS3 hel confirm inactive and DNA FID counter-2 inactive.
For C[C@@H]1CN([C@H](C)CO)C(=O)c2c(c3ccccc3n2C)-c2ccccc2CO[C@@H]1CN(C)C(=O)c1ccccc1 the results were FGF22 binding inactive.
Cc1ccc(C2CC(=O)N3CN(c4ccc(Br)cc4)CSC3=C2C#N)o1 (configuration not stated) was read as GRIN3A LBD mod inactive, DNA FID counter-1 inactive, ZTA DNA inh inactive, NS3 helicase inh 36.8, EBNA-1 inh inactive, NS3 hel confirm 72.4, DNA FID counter-2 inactive and DNA FID DR inactive.
`C[C@@H]1CN([C@H](C)CO)C(=O)c2cc(C3=CCCC3)cnc2O[C@H]1CN(C)C(=O)C1CCC1` gave FGF22 binding inactive.
`Cc1cc(O)c2c(C)c(CC(=O)N3CCN(C(=O)C4COc5ccccc5O4)CC3)c(=O)oc2c1` (configuration not stated) gave GRIN3A LBD mod inactive, FGF22 binding inactive, DNA FID counter-1 inactive, ZTA DNA inh inactive, NS3 helicase inh 46, EBNA-1 inh inactive, NS3 hel confirm inactive and DNA FID counter-2 inactive.
Screening CCOC(=O)C1CCCN(C(=O)/C(=C/c2ccco2)NC(=O)c2ccccc2)C1 (configuration not stated) returned GRIN3A LBD mod inactive, FGF22 binding inactive, DNA FID counter-1 inactive, ZTA DNA inh inactive, NS3 helicase inh 45, EBNA-1 inh inactive, NS3 hel confirm inactive and DNA FID counter-2 inactive.
`N#CC1=C(S)N(c2ccccc2)C(c2ccc(-c3ccccc3Cl)o2)NC1=O` (configuration not stated) gave GRIN3A LBD mod inactive, DNA FID counter-1 inactive, ZTA DNA inh inactive, NS3 helicase inh 42, EBNA-1 inh inactive, NS3 hel confirm 51 and DNA FID counter-2 inactive.
For CC(C)CC#Cc1ccc2c(c1)O[C@@H](CN(C)C(=O)c1cccnc1)[C@@H](C)CN([C@H](C)CO)S2(=O)=O the results were FGF22 binding inactive.
For CC(C)Oc1cccc(C(=O)NC(=S)Nc2cccc(C(F)(F)F)c2)c1 the results were GRIN3A LBD mod inactive, DNA FID counter-1 inactive, ZTA DNA inh inactive, NS3 helicase inh inactive and EBNA-1 inh inactive.
`O=C(c1cnccn1)N1CCCC(N2CCN(c3cccc(Cl)c3)CC2)C1` (configuration not stated) gave GRIN3A LBD mod inactive, FGF22 binding inactive, DNA FID counter-1 inactive, ZTA DNA inh inactive, NS3 helicase inh inactive and EBNA-1 inh inactive.
O=c1cc(O)nc(SCc2ccccc2)n1-c1ccc(F)cc1 was read as GRIN3A LBD mod inactive, DNA FID counter-1 inactive, ZTA DNA inh inactive, NS3 helicase inh 58.8, EBNA-1 inh inactive, NS3 hel confirm inactive and DNA FID counter-2 inactive.
`CC(=O)c1ccc(N(CC(=O)NC2CCCC2)C(=O)CNC(=O)c2cccs2)cc1` gave GRIN3A LBD mod inactive, FGF22 binding inactive, DNA FID counter-1 inactive, ZTA DNA inh inactive, NS3 helicase inh 37.0, EBNA-1 inh inactive, NS3 hel confirm inactive and DNA FID counter-2 inactive.
`Cc1ccc(/C=C/C(=O)c2ccccc(=O)c2O)cc1C` gave GRIN3A LBD mod inactive, FGF22 binding inactive, DNA FID counter-1 inactive, ZTA DNA inh inactive, NS3 helicase inh 40, EBNA-1 inh inactive, NS3 hel confirm 85, DNA FID counter-2 inactive and DNA FID DR inactive.
Cc1c(Cl)cccc1NC(=O)CSc1sc2c(O)cc(=O)[nH]c2c1C#N was read as GRIN3A LBD mod inactive, FGF22 binding inactive, DNA FID counter-1 inactive, ZTA DNA inh inactive, NS3 helicase inh 37, EBNA-1 inh inactive, NS3 hel confirm inactive and DNA FID counter-2 inactive.
Screening Cc1csc(N(C(=O)c2cccc(S(=O)(=O)N3CCCC3)c2)c2ccccc2)n1 returned GRIN3A LBD mod inactive, DNA FID counter-1 inactive, ZTA DNA inh inactive, NS3 helicase inh inactive and EBNA-1 inh inactive.
`N=c1n(CCN2CCCC2)c2ccccc2n1CC(O)c1ccco1` (configuration not stated) gave GRIN3A LBD mod inactive, DNA FID counter-1 inactive, ZTA DNA inh inactive, NS3 helicase inh inactive and EBNA-1 inh inactive.
Screening COc1cccc(S(=O)(=O)Nc2ccc3c(c2)OC[C@H](C)NC[C@@H](C)[C@H](OC)CN(C)C3=O)c1 returned FGF22 binding inactive.
For COc1cccc(C(=O)CC(=O)C(=O)Nc2ccc(C)cc2Cl)c1 the results were GRIN3A LBD mod inactive, FGF22 binding inactive, DNA FID counter-1 inactive, ZTA DNA inh inactive, NS3 helicase inh 63.2, EBNA-1 inh inactive, NS3 hel confirm inactive and DNA FID counter-2 inactive.
`COc1ccccc1NC(=S)N1CCc2cc(OC)c(OC)cc2C1` gave GRIN3A LBD mod inactive, DNA FID counter-1 inactive, ZTA DNA inh inactive, NS3 helicase inh inactive and EBNA-1 inh inactive.
CC(=O)c1sc2nc(CSc3nnnn3-c3ccccc3)[nH]c(=O)c2c1C was read as GRIN3A LBD mod inactive, FGF22 binding inactive, DNA FID counter-1 inactive, ZTA DNA inh inactive, NS3 helicase inh 36, EBNA-1 inh inactive, NS3 hel confirm inactive and DNA FID counter-2 inactive.

Compound activity: PubChem BioAssay, several laboratories
